# Activity calls are given as the source filed them. The rule behind the calls is not given here.
# Tests used:
# [1] = Toxicity in male Beagle dog assessed as decrease in RR interval at 3 mg/kg, po administered as single dose observed upto 9 hrs post last dose by telemetry; format: organism-based, Canis lupus familiaris; conditions: in vivo
# How it was run: (§1)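 Crossover telemetry study in dogs at three oral doses (0.3, 1 and 3 mg/kg), N=4. Endpoints were blood pressure, maximum systolic left ventricular pressure, LV +dP/dt max, activity, heart rate, and RR, QT and QTc intervals, followed up to 9 h post dose.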
# [2] = Toxicity in male Beagle dog assessed as increase in maximum systolic left ventricular pressure at 3 mg/kg, po observed up to 9 hrs post last dose by telemetry; format: organism-based, Canis lupus familiaris; conditions: in vivo; how it was run: as §1
# [3] = Toxicity in male Beagle dog assessed as increase in maximum systolic left ventricular pressure at 1 mg/kg, po observed upto 9 hrs post last dose by telemetry; format: organism-based, Canis lupus familiaris; conditions: in vivo; how it was run: as §1
# [4] = Toxicity in dog assessed as ataxia at 45 mg/kg, po using spray-dried dispersion formulation measured after 45 mins; format: organism-based, Canis lupus familiaris; conditions: in vivo, 0.75 h
# How it was run: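 Dogs received single escalating oral doses as a spray-dried dispersion (10% drug loading with HPMCAS-M). The dispersion was suspended in 0.5 wt% methylcellulose/0.5 wt% HPMCAS in 20 mM tris buffer, pH 7.4. One dog per sex per dose was used, and clinical signs were recorded.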
# [5] = Toxicity in dog assessed as salivation at 45 mg/kg, po using spray-dried dispersion formulation measured after 45 mins; format: organism-based, Canis lupus familiaris; conditions: in vivo, 0.75 h
# [6] = Toxicity in dog assessed as induction of mucoid feces at 15 mg/kg, po using spray-dried dispersion formulation; format: organism-based, Canis lupus familiaris; conditions: in vivo
# [7] = Toxicity in dog assessed as induction of watery feces at 5 mg/kg, po using spray-dried dispersion formulation; format: organism-based, Canis lupus familiaris; conditions: in vivo
# [8] = fAUC (0 to 24 hrs) in dog at 15 mg/kg, po using spray-dried dispersion formulation; format: ADME, organism-based, Canis lupus familiaris; conditions: in vivo
# [9] = fAUC (0 to 24 hrs) in dog at 3 mg/kg, po using spray-dried dispersion formulation; format: ADME, organism-based, Canis lupus familiaris; conditions: in vivo
# [10] = Toxicity in rat assessed as increase in food intake at 10 mg/kg, po administered for 14 days; format: organism-based; conditions: in vivo, 336 h, time 14 day
# How it was run: (§2)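 Two-week repeat-dose toxicity study in rats. Oral dosing in 0.5% methylcellulose at 3, 10, 30 (males)/15 (females) mg/kg, N=4/sex/dose. Food intake, body weight gain and histopathology were assessed.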
# [11] = fCmax in rat at 15 mg/kg, po administered for 14 days; format: ADME, organism-based; conditions: in vivo, 336 h, time 14 day
# How it was run: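 2-week repeat oral dosing in rats, 0.5% methylcellulose formulation; N=4/sex/dose; doses 3, 10, 30 (males)/15 (females) mg/kg; unbound exposures reported per dose and sex.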
# [12] = Unbound brain concentration in […] in Sprague-Dawley rat model at 3.2 mg/kg, sc measured after 1.67 hrs; format: ADME, organism-based; conditions: in vivo
# How it was run: (§3)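 Randomly selected animals (N=2/dose) at the end of the rat PPI study, T = 1.67 h. Dosed subcutaneously as a suspension in 0.5% methylcellulose in water. Plasma and brain concentrations were averaged.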
# [13] = Unbound brain concentration in […] in Sprague-Dawley rat model at 1 mg/kg, sc measured after 1.67 hrs; format: ADME, organism-based; conditions: in vivo; how it was run: as §3
# [14] = Unbound brain concentration in […] in Sprague-Dawley rat model at 0.32 mg/kg, sc measured after 1.67 hrs; format: ADME, organism-based; conditions: in vivo; how it was run: as §3
# [15] = Unbound plasma concentration in […] in Sprague-Dawley rat model at 0.32 mg/kg, sc measured after 1.67 hrs; format: ADME, organism-based; conditions: in vivo; how it was run: as §3
# [16] = Unbound brain concentration in amphetamine-induced C57BL/6J mouse model of hyperlocomotion at 1 mg/kg, sc measured after 1 hr; format: ADME, organism-based; conditions: in vivo
# How it was run: (§4)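 Satellite PK animals from the mouse aLMA study, N=2/dose. Dosed subcutaneously with a solution in 5/15/80 DMSO/Solutol/water. Plasma and brain were sampled at T = 1 h.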
# [17] = Unbound plasma concentration in amphetamine-induced C57BL/6J mouse model of hyperlocomotion at 0.32 mg/kg, sc measured after 1 hr; format: ADME, organism-based; conditions: in vivo; how it was run: as §4
# [18] = Unbound brain concentration in CD-1 mouse at 1 mg/kg, sc measured after 2 hrs by LC-MS/MS analysis; format: ADME, organism-based; conditions: in vivo
# Mus musculus = assay: Reversal of amphetamine-induced hyperlocomotion in C57BL/6J mouse at 1 mg/kg, sc incubated for 30 mins followed by addition of amphetamine measured after 90 mins; format: functional, organism-based; conditions: time 120.0 min
# How it was run: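 The compound was given sc as a solution in 5/15/80 DMSO/Solutol/water, and amphetamine-induced locomotor activity was compared with vehicle. Plasma and brain exposure came from a satellite group (N=2/dose) sampled at 1 h after the same dosing.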
# [19] = Partial agonist activity at muscarinic M2/M3 receptor in Hartley guinea pig ileum assessed as stimulation of contraction; format: tissue-based; conditions: Cavia porcellus
# How it was run: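 Agonist mode used a guinea pig ileum tissue bath with the compound applied alone. Concentration–response curves were run with or without the non-selective muscarinic antagonist atropine. Contraction was expressed relative to the maximal carbachol response.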
# [20] = Fraction unbound in rat brain; format: ADME, cell-free
# [21] = Ratio of AUC in rat brain to fAUC in rat plasma; format: ADME, cell-free; conditions: in vivo
# [22] = Aqueous solubility of compound at pH 6.5; format: physicochemical; conditions: buffer
# [23] = Permeability of compound in MDCKII-LE cells; format: ADME, cell-based, Canis lupus familiaris; conditions: dog, MDCK; read-out: permeability
# [24] = Toxicity in rat assessed as histopathological changes at 3 to 30 mg/kg, po administered for 14 days; format: organism-based; conditions: in vivo, 336 h, dose 3-30 mg/kg, time 14 day; how it was run: as §2
# [25] = Ratio of fAUC in CD-1 mouse brain to plasma at 1 to 10 mg/kg, sc measured after 2 hrs by LC-MS/MS analysis; format: ADME, organism-based; conditions: brain and plasma, dose 1-10 mg/kg, read-out: Ratio AUC
# [26] = In vivo positive allosteric modulation of muscarinic M1 receptor in CD1 mouse assessed as increase in ACh-induced IP-1 levels in […] tissue at 1 mg/kg, sc measured after 2 hrs by HTRF assay relative to baseline; format: functional
# How it was run: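 Given sc as a solution in 5/15/80 DMSO/Solutol/water. Striatal IP1 was read 2 h after dosing and expressed as fold increase over baseline. Compound levels were measured in striatal tissue at 2 h (N=5/dose). Each animal's fold increase was plotted against its unbound brain concentration.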
# [27] = fCmax in dog at 45 mg/kg, po using spray-dried dispersion formulation; format: ADME, organism-based, Canis lupus familiaris; conditions: in vivo
compound,measurement,setting,value
Cc1cnc(C(=O)N[C@H]2CCOC[C@@H]2O)cc1Cc1ccc(-c2cscn2)cc1,Activity,[1],Toxic
same,Activity,[2],Toxic
same,Activity,[3],8 mmHg
same,Activity,[4],Toxic
same,Activity,[5],Toxic
same,Activity,[6],Toxic
same,Activity,[7],Toxic
same,fAUC,[8],7.765 µM·h
same,fAUC,[9],5.242 µM·h
same,Activity,[10],Non-Toxic
same,fCmax,[11],708 nM
same,Drug uptake(free),[12],44.4 nM
same,Drug uptake(free),[13],17.4 nM
same,Drug uptake(free),[14],4.3 nM
same,Cp(f),[15],11.9 nM
same,Drug uptake(free),[16],18.5 nM
same,Cp(f),[17],23.4 nM
same,Drug uptake(free),[18],14.3 nM
same,Activity,Mus musculus,Active
same,EC50,[19],351 nM
same,Fu,[20],4%
same,Ratio AUC,[21],0.36
same,solubility,[22],2.7 µg/mL
same,Papp,[23],22 ×10⁻⁶ cm/s
same,Activity,[24],Non-Toxic
same,Kp uu at 2 h,[25],0.34
same,fold change (FC),[26],2
same,fCmax,[27],952 nM
